Source: PubChem (Sanford-Burnham Center for Chemical Genomics)
Only some compounds are listed: those with a hit (about 1.7% of all), similar ones and a draw of the others.
LMPTP block = LMPTP phosphatase inhibitors, primary screen, biochemical, fluorescence intensity, uHTS; recombinant LMPTP-A, OMFP fluorogenic substrate; inhibition, % at 20 µM; 0.22% of 360,000 active;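 active means compounds that cut the enzyme signal by at least half of the control window in the single-dose screen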;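 further: plate controls were DMSO wells with enzyme plus substrate for no effect and substrate without enzyme for full effect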
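Test system: LMPTP-A phosphatase enzyme; input: 0.625 nM LMPTP-A final; reagent: OMFP substrate, 400 µM final; compound dosing: 20 µM single dose, 3% DMSO; incubation: 50 min dark incubation at room temperature; measured by: endpoint fluorescence intensity from OMFP dephosphorylation; measure: % inhibition relative to no-enzyme and uninhibited control wells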
DNMT1 inh = human DNMT1 methyltransferase inhibitors, primary screen, biochemical, molecular beacon, fluorescence, HinP1I cleavage, uHTS; DNA (cytosine-5)-methyltransferase 1 (Homo sapiens), P26358; inhibition (reported as % activation of signal), % at 10 µM; 0.83% of 360,000 active; AID 588458, 2011; in the data active means inhibition above about 50%
SUMO1-SIM PPI = modulators of SUMO1 protein-protein interactions, primary screen, biochemical, uHTS; Small ubiquitin-related modifier 1 (Homo sapiens), P63165; SUMO1 binding to a labelled peptide, TR-FRET, 1 h; inhibition, % at 20 µM; 0.33% of 360,000 active; in the data active means inhibition above about 37%
Scp1 inh = Scp-1 phosphatase inhibitors, primary screen, biochemical, colorimetric, uHTS; inhibition, % at 20 µM; 0.88% of 340,000 active; Recombinant Scp1, phosphopeptide, malachite green phosphate absorbance;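 active means inhibition above about 50% at 20 µM, limit read from the data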;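 further: plate controls were DMSO wells with enzyme for no effect and wells lacking enzyme for full effect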
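Test system: SCP-1 catalytic domain; Buffer or medium: Acidic Tris acetate buffer with magnesium and detergent; Also added: Phosphorylated 17-residue peptide substrate; Compound: single 20 µM dose, 1% DMSO; Schedule: enzyme reaction 45 min at room temperature, colour 5 min, stabilisation 30 min; Signal: Phosphate-binding colour reagent, absorbance read at 630 nm.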
STEP block = STEP phosphatase inhibitors, primary screen, biochemical, fluorescence intensity, uHTS; recombinant STEP, OMFP fluorogenic substrate; inhibition, % at 20 µM; 0.25% of 360,000 active;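 active means inhibition at 20 µM, scaled per plate between control wells, above about 37%, limit read from the data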;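 further: 0% = DMSO with enzyme and substrate and 100% = substrate only without enzyme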
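Measure: Control-normalized % inhibition with plate pattern correction | Test system: STEP phosphatase, cell-free reaction | Medium: pH 6.0 Bis-Tris with DTT and Tween 20 | Technique: Fluorescence, 480/540 nm | Times: Reaction 20 min, ambient temperature | Doses: Single compound dose of 20 µM, 1% DMSO final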
STEP conf = STEP phosphatase inhibitor hit confirmation, biochemical, fluorescence intensity, single concentration; recombinant STEP, OMFP fluorogenic substrate; 32% of 520 active; shares compounds with STEP block; AID 623866, 2012; inhibition, % at 20 µM; call rule not given here;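 further: 0% = enzyme with substrate plus DMSO and 100% = substrate without enzyme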
* = called active by the depositor; . = not tested or not shown.

SMILES	LMPTP block	DNMT1 inh	SUMO1-SIM PPI	Scp1 inh	STEP block	STEP conf
O=C(CCC(=O)c1ccc(Cl)s1)Nc1ncccc1O	-2	7	-2	-4	0	.
CC1CCN(C2=NN3C(=N)/C(=C\c4ccc(OC(=O)c5ccco5)cc4)C(=O)N=C3S2)CC1	0	16	13	35	2	.
O=C(NC(=Nc1nc2ccccc2o1)NC(=O)c1ccccc1)c1ccccc1	1	29	0	26	1	.
COc1ccccc1NS(=O)(=O)c1cc(N=N/C(C(=O)Nc2ccc(Cl)cc2)=C(/C)O)ccc1C	0	2	0	-10	4	.
Cc1cc([N+](=O)[O-])ccc1NC(=O)Cc1ccc(F)cc1	-1	-1	-10	-5	117*	1
CCN(CC)S(=O)(=O)c1ccc(N2CCCCC2)c(NC(=O)C2=COCCO2)c1	2	-2	3	4	3	.
COC(=O)CCC(C)N1CCC(Oc2ccc(C(=O)NCc3ccccn3)cc2)CC1 (centres undefined)	0	3	-3	-2	0	.
Cc1ccc(/C=C2\SC(=S)N(CCC(=O)NNC(=O)c3ccc(O)cc3)C2=O)cc1	-3	2	-10	-3	3	.
O=C(NCc1ccco1)C1CCN(C(=O)c2ccc(Cl)cc2Cl)CC1	0	-1	2	5	56*	11
Cc1cccc(N2CCN(C(=O)CCNS(=O)(=O)c3ccc4c(c3)oc(=O)n4C)CC2)c1C	0	-2	-3	7	74*	1
O=C1C=C(/C=C/c2ccccc2)C[C@@H](c2ccc3c(c2)OCO3)C1	3	-2	-21	-6	4	.
COc1cccc(N2CCN(C(=O)c3cc4c(s3)CCCCC4)CC2)c1	3	-4	8	-5	-2	.
Cc1cc(-c2nnc3sc(-c4ccc(Cl)cc4Cl)nn23)n[nH]1	32	12	-2	30	86*	1
COc1ccc(/C=C2\C(=O)NC(=S)N2C(=O)c2ccc(C)cc2)cc1	4	-7	16	9	5	.
Cc1ccc(COc2ccc(CNCCCN3CCCCCC3=O)cc2)cc1	-3	1	2	1	75*	8
CCN(CC)C(=O)c1ccccc1NC(=O)c1ccccc1SC	-2	-1	3	-3	43*	5
CCCNS(=O)(=O)c1ccc(OCC(=O)Nc2ccc3c(c2)OCO3)cc1	0	-3	-2	-5	-1	.
CCCCn1c(N)c(N(CCOC)C(=O)c2ccc(N3CCCC3=O)cc2)c(=O)[nH]c1=O	-2	-1	-3	-10	-2	.
Cc1ccccc1-n1nc(CSc2nc3ccccc3[nH]2)c(-c2ccccc2)c1N	1	-6	5	-1	58*	7
O=C(NCc1cccnc1)C1CCN(C(=O)c2ccc(Cl)cc2Cl)CC1	0	-3	3	-5	2	.
COc1ccc(NC(=S)N(CCc2ccc(OC)c(OC)c2)Cc2ccccn2)cc1	-1	1	-1	-5	48*	13
O=C(NNC1=Nc2cccc3cccc1c23)c1ccc(Br)cc1	5	31	4	5	2	.
O=C(N/N=C/c1ccccn1)c1cc(-c2ccc(Cl)s2)[nH]n1	5	21	1	47	42*	3
Cc1ccc(C(O)c2ncc(-c3cccc(C(F)(F)F)c3)[nH]2)cc1 (centres undefined)	2	18	-3	.	-2	.
S=c1[nH]nc(-c2cccnc2)n1/N=C/c1ccc(Br)s1	8	1	-4	-2	36*	29*
SMILES	LMPTP block	DNMT1 inh	SUMO1-SIM PPI	Scp1 inh	STEP block	STEP conf
NS(=O)(=O)c1ccc(NC(=S)NC2CCCCC2)cc1	0	0	0	1	60*	24
COC(=O)c1ccc([N+](=O)[O-])cc1N1C(=O)C2C3CCC(C3)C2C1=O (centres undefined)	-2	-1	-18	-8	64*	-3
CC1(C(=O)NS(=O)(=O)C2CC2)CCN(C(=O)c2ccc3ccccc3n2)C1 (centres undefined)	-1	1	1	.	-4	.
CCN1CCN(C(=S)c2ccc(SC)cc2)CC1	0	1	-1	-13	67*	6
O=C(CSc1ccc(S(=O)(=O)N2CCCC2)cn1)Nc1ccc([N+](=O)[O-])cc1C(F)(F)F	1	-3	-27	-8	3	.
COC(=O)C1=C(CS(=O)(=O)c2ccc(Cl)cc2)NC(=O)NC1c1ccc(O)cc1 (centres undefined)	-1	27	-3	8	93*	1
N#CNc1nc(O)cc(=O)[nH]1	87*	1	16	49	98*	63*
O=C(Nc1ccc2oc(-c3ccncc3)nc2c1)c1ccc(Br)o1	28	1	5	16	67*	3
CC(=O)c1ccc(N(C(=O)CNC(=O)c2ccco2)C(C(=O)NC2CCCC2)c2ccncc2)cc1 (centres undefined)	0	3	19	-2	-3	.
COc1ccc(CNC(=O)CCCn2nc(C)c([N+](=O)[O-])c2C)cc1OC	-1	0	-1	-1	-2	.
O=C(N/N=C/c1cccc(OC(=O)c2ccc3c(c2)OCO3)c1)c1cncc(Br)c1	-1	3	-3	-2	2	.
CCNCC(=O)N1c2ccccc2CCc2ccc(NC(=O)OCC)cc21	-1	0	-4	0	-2	.
COc1ccc(OC)c(C(=O)c2ccccn2)c1	-1	-13	2	-12	95*	12
O=C(NCCCNC(=O)c1cnccn1)c1ccc(Br)cc1	-2	0	4	-1	59*	0
Cc1cc(C)nc(Nc2ccc(Cl)cc2C)n1	-2	1	4	-5	0	.
COC(=O)c1ccc2nc(-c3ccc(F)cc3)c(Cc3ccccc3C(F)(F)F)n2c1	2	.	-4	.	.	.
CCOc1ccc(CCNC(=O)CS(=O)(=O)Cc2nc(-c3ccc(OC)cc3)oc2C)cc1	25	18	4	22	44*	19*
O=C1CC(=O)Nc2cc(S(=O)(=O)NCc3cccs3)ccc2N1	-1	3	-2	-3	74*	8
COc1ccc(NC(=O)c2cc(=O)c3ccccc3o2)cc1Cl	1	18	8	36	42*	28*
